Test [1] has as its system Globisporangium ultimum. Briefly: Antifungal activity against logarithmic phase of Pythium ultimum Trow ATCC 58812 assessed as growth inhibition measured at 5 days post-drug treatment. Format: functional, organism-based. The conditions noted are these: ATCC 58812, 120 h. Put shortly:
(§1)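 Log-phase mycelium grown on cellophane over PDA (pH 5.6, 26 ± 1 °C) moved to PDA containing compound at 10, 50 and 100 µg mL^-1 final, with 0.1% DMSO in test and control media. Colony diameter was measured daily for 5 days, in triplicate, relative to untreated controls. IC50 came from curves of activity (%) versus log inhibitor concentration.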

In test [2] the test system is Globisporangium ultimum. Put plainly: Antifungal activity against logarithmic phase of Pythium ultimum ATCC 58812 assessed as growth inhibition at 100 ug/ml measured at 5 days post-drug treatment. In kind it is functional. Conditions: ATCC 58812, 120 h, read-out: GI. In short, it runs like this:
(§2)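 Log-phase mycelium (from 10 mm stationary-phase disks grown on cellophane over PDA, pH 5.6, 26 ± 1 °C) moved to PDA with compound added from DMSO stock at 45 °C. Final concentrations were 10, 50 or 100 µg mL^-1, with 0.1% DMSO in test and control media. Colony diameter was read daily for 5 days, in triplicate, as % of untreated control.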

The subject of test [3] is Botrytis cinerea. Briefly: Antifungal activity against logarithmic phase of Botryotinia fuckeliana ATCC 48339 assessed as growth inhibition at 100 ug/ml measured at 5 days post-drug treatment. In kind it is functional. The conditions noted are these: ATCC 48339, 120 h, read-out: GI. In short, it runs like this:
as §2

Test [4] concerns Globisporangium ultimum. Briefly: Antifungal activity against logarithmic phase of Pythium ultimum ATCC 58812 assessed as growth inhibition at 10 ug/ml measured at 5 days post-drug treatment. Format: functional. Conditions: ATCC 58812, 120 h, read-out: GI. Put shortly: as §2
In test [5] the test system is Pyricularia grisea. Put plainly: microbe, parasite or virus in culture. In kind it is functional. Conditions: ATCC 64413, 120 h, read-out: GI.
In test [6] the test system is Botrytis cinerea. Put plainly: Antifungal activity against logarithmic phase of Botryotinia fuckeliana ATCC 48339 assessed as growth inhibition at 10 ug/ml measured at 5 days post-drug treatment. In kind it is functional. The conditions noted are these: ATCC 48339, 120 h, read-out: GI. In short, it runs like this: as §2
The subject of test [7] is Pyricularia grisea. Put plainly: microbe, parasite or virus in culture. The conditions noted are these: ATCC 64413, 120 h, read-out: GI. Format: functional. The source holds these as a separate data set.
In test [8] the test system is Pyricularia grisea. Put plainly: microbe, parasite or virus in culture. Format: functional. The conditions noted are these: ATCC 64413, 120 h, read-out: GI. This is another data set of the same source.
The test system of test [9] is Globisporangium ultimum. Briefly: Antifungal activity against logarithmic phase of Pythium ultimum ATCC 58812 assessed as growth inhibition at 50 ug/ml measured at 5 days post-drug treatment. In kind it is functional. Conditions: ATCC 58812, 120 h, read-out: GI. Put shortly: as §2
The test system of test [10] is Botrytis cinerea. Put plainly: Antifungal activity against logarithmic phase of Botryotinia fuckeliana ATCC 48339 assessed as growth inhibition at 50 ug/ml measured at 5 days post-drug treatment. Conditions: ATCC 48339, 120 h, read-out: GI. Format: functional. Put shortly:
as §2

For test [11], the system named is Botrytis cinerea. Put plainly: Antifungal activity against logarithmic phase of Botryotinia fuckeliana ATCC 48339 assessed as growth inhibition measured at 5 days post-drug treatment. In kind it is functional, organism-based. Conditions: ATCC 48339, 120 h. Put shortly:
as §1

The subject of test [12] is Pyricularia grisea. Briefly: microbe, parasite or virus in culture. Format: functional, organism-based. Conditions: ATCC 64413, 120 h.
Test [13] can be described thus: In vitro inhibition of basal rate of photosynthetic electron transport (Hill reaction) in active intact chloroplast thylakoid membrane of Spinacia oleracea (spinach) leaves assessed as inhibition of light-driven ferricyanide reduction at 5 uM measured at 24 degC at 30 s intervals for 10 min (reference value: 100 +/-3.1%).
The nature of test [14]: Ratio of IC50 for photosynthetic electron transport in active intact chloroplast thylakoid membrane of Spinacea oleracea L. leaves to IC50 for Pythium ultimum ATCC 58812.

Here are results for ten compounds from ChEMBL document CHEMBL3045616, “Synthetic pyrazole derivatives as growth inhibitors of some phytopathogenic fungi” (J Agric Food Chem, 2007).

For orientation: IC50 means the concentration at which inhibition is half-maximal. Turning to `O=c1c2cn[nH]c2[nH]c(=S)n1Cc1ccccc1`, the IC50 with Globisporangium ultimum [1] turned out to be 66 µM. Also, the inhibition of growth at 100 µg/mL in the test on Globisporangium ultimum [2] worked out at 78%; with Botrytis cinerea [3], 31.9%; with Pyricularia grisea [7] it was 44.4%. In addition, the inhibition of growth at 10 µg/mL was determined as 44.1% in the test on Globisporangium ultimum [4], 0.5% in the test on Pyricularia grisea [5] and 13.5% in the test on Botrytis cinerea [6]. Also, the inhibition of growth at 50 µg/mL came out at 23.4% in the test on Pyricularia grisea [8], 64.6% in the test on Globisporangium ultimum [9] and 23.4% with Botrytis cinerea [10].

Take `CCOC(=O)c1cn[nH]c1NC(=S)Nc1cccc(Cl)c1`: the inhibition of growth at 100 µg/mL in the test on Globisporangium ultimum [2] came out at 60.8%; with Botrytis cinerea [3] it was 76.2%; in the test on Pyricularia grisea [7], 26%. Moreover, the results for the inhibition of growth at 10 µg/mL with Globisporangium ultimum [4], with Pyricularia grisea [5] and with Botrytis cinerea [6] were 32.9%, 16.6% and 56%, respectively. The concentration for half-maximal inhibition (IC50) with Botrytis cinerea [11] turned out to be 31 µM. The inhibition of growth at 50 µg/mL turned out to be 18% in the test on Pyricularia grisea [8], 38.1% in the test on Globisporangium ultimum [9] and 56.8% in the test with Botrytis cinerea [10].

As for `COC(=O)N(OC)c1ccccc1COc1ccn(-c2ccc(Cl)cc2)n1` [PYRACLOSTROBIN], in the test with Globisporangium ultimum [1], the IC50 was below 10 µM. Further, the inhibition of growth at 100 µg/mL in the test with Globisporangium ultimum [2] was found to be 100%. The inhibition of growth at 10 µg/mL with Globisporangium ultimum [4] was 100%. The inhibition of growth at 50 µg/mL in the test with Globisporangium ultimum [9] was 100%.

For `Cc1cccc2sc3nncn3c12` [TRICYCLAZOLE], the inhibition of growth at 10 µg/mL with Pyricularia grisea [5] worked out at 0%. In addition, the inhibition of growth at 100 µg/mL with Pyricularia grisea [7] came to 62%. The inhibition of growth at 50 µg/mL with Pyricularia grisea [8] was found to be 24%. In the test with Pyricularia grisea [12], this compound yielded a concentration for half-maximal inhibition (IC50) of 474 µM.

As to `Cc1c(C(=O)O)c(C(=O)NC(C)(C)C)nn1-c1ccc(Cl)cc1`, the IC50 in test [13] is 950 µM; in the test with Globisporangium ultimum [1] it was 38 µM. In addition, the results for the inhibition of growth at 100 µg/mL with Globisporangium ultimum [2], with Botrytis cinerea [3] and with Pyricularia grisea [7] were 69.3%, 49.9% and 33.2%, respectively. Further, the values for the inhibition of growth at 10 µg/mL with Globisporangium ultimum [4], in the test with Pyricularia grisea [5] and with Botrytis cinerea [6] were 47.2%, 20.9% and 45.6%, respectively. Further, the figures for the inhibition of growth at 50 µg/mL in the test on Pyricularia grisea [8], in the test on Globisporangium ultimum [9] and in the test on Botrytis cinerea [10] were 31.5%, 69.3% and 49.3%, respectively. In test [14], the Ratio IC50 turned out to be 25.

For the compound `CCOC(=O)c1cn[nH]c1NC(=S)Nc1ccccc1Cl`, the inhibition of growth at 100 µg/mL was 70% in the test with Globisporangium ultimum [2], 36% in the test with Botrytis cinerea [3] and 67% in the test with Pyricularia grisea [7]. Besides, the inhibition of growth at 10 µg/mL with Globisporangium ultimum [4] turned out to be 66.5%; in the test with Pyricularia grisea [5], 48.7%; with Botrytis cinerea [6] it was 4.3%. Also, the values for the inhibition of growth at 50 µg/mL in the test on Pyricularia grisea [8], in the test on Globisporangium ultimum [9] and in the test with Botrytis cinerea [10] were 60.9%, 68.7% and 30.9%, respectively. The compound further showed an IC50 with Pyricularia grisea [12] of 48 µM.

For `CCOC(=O)c1cn[nH]c1NC(=S)Nc1cccc(C(F)(F)F)c1`, the inhibition of growth at 100 µg/mL was 28% with Globisporangium ultimum [2], 23.2% in the test on Botrytis cinerea [3] and 51% in the test with Pyricularia grisea [7]. For the same compound, the results for the inhibition of growth at 10 µg/mL in the test on Globisporangium ultimum [4] and with Pyricularia grisea [5] were 23% and 29.4%, respectively. Also, the inhibition of growth at 50 µg/mL with Pyricularia grisea [8] was 46.3%; with Globisporangium ultimum [9] it was 24.2%. For the same compound, half-maximal inhibition in the test on Pyricularia grisea [12] (IC50) was put at 224 µM.

As to `O=C(Nc1ccccc1)c1ccccc1I` [BENODANIL], the inhibition of growth at 100 µg/mL in the test on Botrytis cinerea [3] worked out at 97.6%. In the test with Botrytis cinerea [6], the inhibition of growth at 10 µg/mL was determined as 6.3%. For the same compound, the IC50 in the test on Botrytis cinerea [11] stood at 66 µM. Moreover, the inhibition of growth at 50 µg/mL with Botrytis cinerea [10] came out at 91.2%.

For `Cc1c(C(=O)O)c(C(=O)NC(C)(C)C)nn1-c1ccccc1`, the IC50 in the test with Globisporangium ultimum [1] stood at 79 µM. Moreover, the values for the inhibition of growth at 100 µg/mL in the test on Globisporangium ultimum [2], with Botrytis cinerea [3] and in the test on Pyricularia grisea [7] were 83.4%, 60.5% and 13.9%, respectively. Further, the inhibition of growth at 10 µg/mL turned out to be 12.1% in the test on Globisporangium ultimum [4], 0.6% in the test on Pyricularia grisea [5] and 39.5% in the test on Botrytis cinerea [6]. Also, the inhibition of growth at 50 µg/mL was found to be 3.8% with Pyricularia grisea [8], 82.3% in the test with Globisporangium ultimum [9] and 43.1% with Botrytis cinerea [10].

As to `O=c1c2cn[nH]c2[nH]c(=S)n1-c1ccccc1Cl`, in the test on Botrytis cinerea [3], the inhibition of growth at 100 µg/mL stood at 66.2%. In addition, the inhibition of growth at 10 µg/mL in the test on Botrytis cinerea [6] amounted to 40%. The IC50 with Botrytis cinerea [11] is 83 µM. Moreover, the inhibition of growth at 50 µg/mL in the test with Botrytis cinerea [10] is 63.8%.
